# Compounds with a hit are over-represented: about 1.5% of the library has one in this group of screens.
# CXCR6 inh: blocks human CXCR6 beta-arrestin recruitment | CHO-K1 PathHunter CXCR6 beta-arrestin, luminescence | inhibition, % at 20 µM | actives 0.36% (n = 360,000) | O00574; in the data active means inhibition above about 34%, passing the limit was not always enough;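 further: antagonist mode with CXCL16 agonist at 10 nM final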
# APJ antag: APJ receptor antagonism. actives 0.32% (n = 330,000). AID 2521. CHO-K1 APJ beta-arrestin complementation, luminescence. inhibition, % at 20 µM;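 active means inhibition above about 40% at 20 µM, limit read from the data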;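 further: cells challenged with 10 nM apelin-13 agonist together with compound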
# CCR6 antag: CCR6 (human) receptor antagonism; CHO-K1 CCR6 PathHunter beta-arrestin, luminescence, CCL20-stimulated; P51684; AID 493098; actives 0.49% (n = 340,000); inhibition, % at 20 µM;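 active means compounds whose inhibition of the agonist-driven luminescence signal at 20 µM reaches about 50%, limit read from the data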;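 further: cells stimulated with CCL20 at 14 nM final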
# Target sequence (P51684 whole entry, looked up): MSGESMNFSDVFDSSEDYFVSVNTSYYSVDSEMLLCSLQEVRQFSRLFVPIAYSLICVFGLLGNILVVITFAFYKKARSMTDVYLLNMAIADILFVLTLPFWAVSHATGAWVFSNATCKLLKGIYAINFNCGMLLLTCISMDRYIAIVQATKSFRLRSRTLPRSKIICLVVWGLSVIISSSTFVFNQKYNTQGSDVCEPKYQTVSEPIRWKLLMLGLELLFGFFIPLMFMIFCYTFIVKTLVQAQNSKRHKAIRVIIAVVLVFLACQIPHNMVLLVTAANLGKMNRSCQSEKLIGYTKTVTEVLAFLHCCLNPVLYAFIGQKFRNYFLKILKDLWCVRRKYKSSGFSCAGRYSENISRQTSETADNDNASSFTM
# EBI2 block: blocks human EBI2 receptor beta-arrestin signaling | EBI2 beta-arrestin recruitment, luminescence, 7a,25-OHC stimulated | inhibition, % at 5 µM | actives 0.81% (n = 360,000) | AID 651636; in the data active means inhibition above about 38%;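 further: enzyme fragment complementation signal reports receptor beta-arrestin coupling in cells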
# APJ agonist: agonists of human APJ apelin receptor; CHO-K1 APJ PathHunter beta-arrestin, luminescence; 0% DMSO wells, 100% apelin; activation, % at 20 µM; actives 0.11% (n = 330,000); AID 2520;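 active means activation more than six SD over the plate average, tested at 20 µM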
#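 system = engineered CHO-K1 APJ arrestin reporter cells | input = 1000 cells per well | timing = overnight seeding, 90 min compound at 25 °C, 1 h detection | measured by = enzyme-fragment complementation luminescence | read-out = beta-arrestin recruitment to APJ as agonist activity, luminescent signal | control set = negative DMSO alone, positive Apelin-13 at 10 nM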
# EBI2 antag conf: EBI2 (human) antagonism, single concentration confirmation | shares compounds with EBI2 block | EBI2 beta-arrestin luminescence, 7a,25-OHC antagonism | inhibition, % at 5 µM | actives 29% (n = 2,400) | AID 651997;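 active means inhibition of at least 50%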
# EBI2 ag: counter-screen for EBI2 antagonists: EBI2 agonist activity; EBI2-expressing cells, agonist mode, luminescence, 60 min; 0% vehicle, 100% 7α,25-dihydroxycholesterol control; 2,400 tested, under 10 active; shares compounds with EBI2 block; activation, % at 5 µM;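 active means activation of at least 50%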
# bGal counter: inhibits E. coli beta-galactosidase, counter-screen for EBI2 antagonists; AID 652176; purified beta-galactosidase, luminescent Galacton Star, 15 min; shares compounds with EBI2 block; actives 1% (n = 2,400); inhibition, % at 5 µM;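 active means replicate-average signal at least 3 plate SD below neutral wells, shown as high inhibition, flagging enzyme-inhibiting false positives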;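 further: higher means stronger loss of beta-gal luminescence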
# A number is an active result; 0 = inactive; - = no result shown.
SMILES,CXCR6 inh,APJ antag,CCR6 antag,EBI2 block,APJ agonist,EBI2 antag conf,EBI2 ag,bGal counter
CCc1ncc(CO)n1Cc1cccc2ccccc12,0,-,-,0,-,-,-,-
Cc1ccc2nc(-c3ccc(C#N)cc3)c(Cc3ccccc3C(F)(F)F)n2c1,0,-,-,47,-,0,0,0
COc1ccnc(CSC(N)=Nc2ccccc2C(F)(F)F)c1,0,0,0,0,0,-,-,-
Cc1cccc(C)c1OCc1nnc(SCC(=O)Nc2ccc(N3CCOCC3)cc2)o1,0,0,0,0,0,-,-,-
CN1CCN(C(=O)/C=C/c2ccc(Cl)c(Cl)c2)CC1,0,0,0,92,0,61,0,0
CC(C)Cc1nnc(NC(=O)CCC(=O)N2CCN(c3ccc(Cl)cc3)CC2)s1,0,0,0,0,0,-,-,-
CCOC(=O)Cc1csc(NC(=O)/C=C\c2ccccc2)n1,0,0,0,0,0,-,-,-
CC(C)C[C@@H](CN1CCC[C@@H]1CN1C(=S)NC[C@@H]1Cc1ccc(O)cc1)N1C[C@H](Cc2ccccc2)N(CCc2ccccc2)C1=S,0,-,-,47,-,0,0,0
Cc1ccc(C(=O)NCC(=O)N2CCCCCC2)cc1,0,0,0,0,0,-,-,-
Cc1ccc(SCC2(O)CCN(C(=O)c3ccc(Cl)cc3)CC2)cc1,0,0,0,47.1,0,0,0,0
COC(=O)/C=C1\OCc2c(F)cccc21,-,-,-,0,-,-,-,-
O=C(CNC(=S)NC(=O)c1ccc(F)cc1)c1ccccc1,0,0,0,0,0,-,-,-
Cc1ccc2nc(-c3cccnc3)cc(C(=O)Nc3ccccc3[N+](=O)[O-])c2c1,0,0,0,48.5,0,61.5,0,0
N#Cc1cc2c(nc1SCC(=O)Nc1sc3c(c1C#N)CCC3)CCCC2,0,0,0,0,0,-,-,-
c1ccc(NCc2nnc3n2CCCCC3)cc1,0,0,0,0,0,-,-,-
CN(CC(=O)Nc1cccc(F)c1)C(=O)C1(c2ccccc2)CC1,0,0,0,0,0,-,-,-
O=C(c1ccc2ncsc2c1)N1CCN(c2cccc(C(F)(F)F)c2)CC1,0,0,0,54,0,0,0,0
COc1cc(/C=C(\C#N)C(=O)NC2CCCCC2C)ccc1OS(=O)(=O)c1ccc(C)cc1 (stereo unspecified),0,0,0,62,0,69,0,0
CCOc1cc(-c2nc(C)c(C(C)=O)n2O)ccc1OCC(=O)Nc1ccccc1,0,0,0,0,0,-,-,-
c1ccc(-c2cc3nc(NCC4CC4)nc(NCC4CCCCC4)c3s2)cc1,0,-,-,56,-,0,0,0
Cc1cc(OCC(=O)N(C)C2CCCCC2)cc(C)c1Cl,0,0,0,79.2,0,0,0,0
COC(=O)c1ccccc1NC(=O)CSc1nnnn1CC(=O)O,0,0,0,0,0,-,-,-
Cc1cccc(OCC(=O)N2CCC(c3ccccc3)C2)c1 (stereo unspecified),0,0,0,46.3,0,0,0,0
O=c1[nH]c(CN2CCN(S(=O)(=O)c3ccc(Cl)cc3)CC2)nc2cc(Cl)ccc12,0,0,0,89,0,69,0,0
Cc1ccc(OCC(=O)Nc2ccc(N3CCN(C(=O)c4ccc(C)cc4)CC3)cc2)cc1,0,0,0,57.4,0,0,0,0
SMILES,CXCR6 inh,APJ antag,CCR6 antag,EBI2 block,APJ agonist,EBI2 antag conf,EBI2 ag,bGal counter
COc1ccc(-n2c(COc3ccccc3)nnc2SCC(N)=O)cc1,0,0,0,48.9,0,0,0,0
O=C(Nc1ccc2c(c1)OCO2)N1CCN(c2cccc(C(F)(F)F)c2)CC1,0,0,0,0,0,-,-,-
Cc1[nH]c2ccc(C(=O)N3CCN(c4ccccc4Cl)CC3)cc2c1C,0,0,0,78,0,56,0,0
CCCCN(C)S(=O)(=O)c1cc2c(cc1Br)CCN2C(=O)C1CC1,0,-,0,0,-,-,-,-
Cc1ccc(NC(=O)Nc2ccc(F)cc2)cc1Cl,0,0,0,0,0,-,-,-
Cc1ccc(/C=N/NC(=O)CNC(=O)c2ccc(S(=O)(=O)N(C)C)cc2)cc1,0,0,0,45.5,0,0,0,0
C=CCNC(=O)/C(C#N)=C/c1ccc(OS(=O)(=O)c2ccc(C)cc2)c(OC)c1,0,-,0,52,-,76,0,0
Cc1ccc(C)c(CN2CCC(CNC(=O)Nc3ccc(Br)cc3F)CC2)c1,0,0,0,52.2,0,0,0,0
O=C1C=C(c2ccc3ccccc3c2)C[C@@H](c2ccc(F)cc2)C1,0,0,0,77,0,0,0,0
O=C(NCCc1c[nH]c2ccccc12)c1ccc(Cl)cc1,0,0,0,60,0,0,0,0
Cc1ccc(Nc2c(-c3ccccc3O)nc3cnccn23)cc1,0,0,0,57,0,0,0,0
C[C@@H]1CN([C@H](C)CO)C(=O)CCCn2cc(nn2)CO[C@H]1CN(C)S(=O)(=O)c1ccccc1F,0,-,-,0,-,-,-,-
COc1ccccc1NS(=O)(=O)c1cc(C(=O)NCC(C)(C)N2CCOCC2)ccc1C,0,0,0,0,0,-,-,-
Cc1ccc(OCC(=O)Nc2ccc(N3CCOCC3)cc2)cc1,0,0,0,0,0,-,-,-
Cc1ccc(OCC(=O)N2CCN(c3nnc(-c4ccccc4)c4ccccc34)CC2)cc1,0,0,0,90,0,86,0,0
N#Cc1c(NC(=O)c2ccc(-c3ccccc3[N+](=O)[O-])o2)sc2c1CCCC2,0,0,0,0,0,-,-,-
NC(=O)C1CCCN(Cc2c(C(=O)N3CCc4ccccc4C3)nc3ccc(Cl)cn23)C1 (stereo unspecified),0,0,0,0,0,-,-,-
COc1ccc(/C=C/C(=O)Nc2ccc(C(N)=O)cc2)cc1OC,0,0,0,0,0,-,-,-
CCOc1cccc2sc(N3CCN(C(=O)c4ccc5ncsc5c4)CC3)nc12,0,0,0,45,0,0,0,0
CC(C)Nc1ncnc2c1ncn2[C@H]1CN(Cc2ccc(F)cc2)C[C@@H](CO)O1,0,-,-,46.5,-,50.4,0,0
Cc1ccc(C)c(N2CCN(C(=O)c3cc4sccc4n3C)CC2)c1,0,0,0,74,0,0,0,0
NS(=O)(=O)c1ccc(NC(=O)Nc2ccc3c(c2)OCO3)cc1,0,0,0,0,0,-,-,-
CSCCNC(=O)C1(C)CCN1C(=O)C/C=C/c1ccccc1 (stereo unspecified),0,-,-,0,-,-,-,-
